Screens deposited in PubChem by Broad Institute.
Shown are actives, neighbours in structure and some others; about 0.92% of the full set was active somewhere.
RAD54 inh: blocks human RAD54 Holliday junction branch migration | Q92698 | FAM/BHQ fluorescence | inhibition, % at 10.4 µM | 360,000 compounds, 0.14% hits;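 active means mean normalized replicate activity at least 40 and at least half of replicates scoring 40 or more; inconclusive means only one of the two criteria met; inactive means mean below 40 and under half of replicates reaching 40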;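 further: 0% = median of neutral control wells and 100% = median of positive control wells; inhibitors cause a drop in the FAM fluorescence signal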
AF4-AF9 inh: blocks AF4 peptide binding to human AF9. inhibition, % at 10 µM. 350,000 compounds, 0.47% hits. AlphaScreen, biotin-AF4 peptide binding to FLAG-AF9. P42568. AID 651704;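 active means every replicate reaching a set inhibition limit, whatever the replicate mean, cut at about 25% in these data; inconclusive means mean inhibition reaches that limit but some replicates miss it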;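 further: 0% = plate neutral control median and 100% = total signal loss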
FN deposition inh: fibronectin deposition inhibition. AH1F fibroblasts, Alexa488-fibronectin deposition fluorescence, overnight. inhibition, % at 12.6 µM. 350,000 compounds, 0.086% hits;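 active means mean inhibition across replicates of 30% or more, regardless of how many single replicates reach that level; inconclusive means mean under 30% yet at least half of replicates reach 30%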;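 further: positive control wells lacked labelled fibronectin entirely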
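Test system: AH1F fibroblast monolayer depositing Alexa488-labelled fibronectin into matrix. Input: 10000 cells per well. Technique: fluorescence, ex 485 nm, em 525 nm. Buffer or medium: DMEM plus 2% serum, read in PBS. Timing: 1 h cell adhesion before compound, then overnight fibronectin incubation. Compound: single dose, pinned. Read-out basis: inhibition from reduced deposited-fibronectin fluorescence.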
RAD52 anneal inh: inhibitors of human RAD52 DNA annealing. recombinant RAD52 DNA annealing, FRET fluorescence. inhibition, % at 18.7 µM. 360,000 compounds, 0.46% hits;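 active means every replicate showing at least 50% inhibition; inconclusive means mean inhibition at least 50% but not in every replicate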
Glyco luc inh: blocks N-linked glycosylation in D54 reporter cells; 360,000 compounds, 0.23% hits; D54 ERlucT glycosylation luciferase reporter, 24 h; percent of 100 nM tunicamycin response; AID 588692; reporter increase, % at 12.5 µM;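 active means mean luciferase reporter signal, scaled so untreated is 0 and the glycosylation-blocking control 100, at or above a set limit in every replicate; inconclusive means mean reaches the limit but not every replicate does; inactive means mean below the limit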;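 further: luciferase carries N-glycosylation sites so blocking glycosylation raises the light; 0% = median of neutral control wells and 100% = median of 100 nM tunicamycin wells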
* = called active by the depositor; ? = inconclusive; · = no result given; ! = not active in a repeat.

SMILES | RAD54 inh | AF4-AF9 inh | FN deposition inh | RAD52 anneal inh | Glyco luc inh
CCN(C(=O)CN1C(=O)NC(c2ccccc2)(c2ccccc2)C1=O)c1ccccc1 | 4 | 38* | -2 | -13 | -2
COc1cc(NCCCC(C)N)c2ncccc2c1 (centres undefined) | 69* | · | · | · | -8
C[C@@H]1CN([C@H](C)CO)C(=O)c2c(c3ccccc3n2C)-c2ccccc2CO[C@H]1CN(C)C(=O)CCN(C)C | 4 | 3 | -9 | 57* | ·
C#CCOCCOCCOCCNc1nc(N2CCN(C(=O)[C@H]([C@@H](C)CC)n3cc([C@@H](N)CC(C)C)nn3)CC2)nc(N2CCN(C(=O)[C@H](CCCCN)n3cc([C@@H](N)C(C)CC)nn3)CC2)n1 (some centres undefined) | 8 | · | · | · | 1
COc1cccc(-c2ccc3c(c2)[C@@H]2[C@@H](CCN2C(=O)Nc2ccccc2OC)[C@@H](CO)N3C)c1 | 16 | -1 | -9 | 60* | ·
COc1ccc(C(=O)/C=C2/C(=O)Nc3ccccc32)cc1OC | 0 | 0 | 0 | -8 | 29*
COc1ccc(NC(=O)N(C)C[C@H]2Oc3ncc(C#CCC(C)C)cc3C(=O)N([C@H](C)CO)C[C@@H]2C)cc1 | 5 | -9 | -9 | -10 | ·
CCn1c(=O)c2cc(C(=O)NCCOC)sc2c2ccccc21 | 0 | -4 | 2 | -12 | 13
C[C@@H]1CCCCO[C@@H](CN(C)C(=O)c2ccncc2)[C@@H](C)CN([C@H](C)CO)C(=O)c2cc(NC(=O)NC3CCCCC3)ccc2O1 | -5 | · | · | · | ·
O=C(Nc1cccc(-n2cnnn2)c1)c1cc(Cl)ccc1Cl | -2 | -1 | 5 | -17 | 34*
Cc1ccc(S(=O)(=O)Nc2ccc3c(c2)CC(=O)N([C@@H](C)CO)C[C@@H](C)[C@H](CN(C)Cc2ccc(-c4ccccc4)cc2)O3)cc1 | 1 | 3 | · | 83* | ·
CNC(=O)C[C@@H]1CC[C@@H]2[C@@H](COc3ccc(NS(=O)(=O)c4ccccc4C)cc3C(=O)N2C)O1 | -3 | -2 | -25 | 21 | ·
CCC(=O)N1[C@H](CO)[C@@H](c2ccccc2)C12CN(C(=O)c1cnccn1)C2 | · | -2 | · | -1 | ·
CCOCCCNC(=O)Cn1nc(-c2ccccc2)ccc1=O | 1 | 51* | -6 | 0 | -2
C[C@H](NC(=O)C[C@H]1C[C@H]2c3cc(NS(C)(=O)=O)ccc3O[C@H]2[C@@H](CO)O1)c1ccccc1 | 4 | -1 | · | 6 | ·
O=C(Nc1ccc(F)cc1)N1[C@@H]2CNC[C@H]1C2c1ccc(-c2ccccc2)cc1 (some centres undefined) | · | 3 | -3 | 55*! | ·
CSc1ccccc1NC(=O)Cn1c([N+](=O)[O-])cnc1C | 6 | 42* | -5 | -6 | 2
CCOc1cccc(C(=O)Nc2cccc(-c3nnc(-c4ccc(C)cc4)o3)c2)c1 | 10 | · | · | · | 99*
CC(C)(O)C#Cc1cccc(-c2nc(C(=O)NCCCN3CCOCC3)cc3c2[C@@H](CCO)N(S(=O)C(C)(C)C)C3)c1 (some centres undefined) | 10 | -4 | -20 | -29 | ·
CN(C)CC(=O)N[C@@H]1C[C@@H]2O[C@H](CO)CC[C@@H]2O[C@@H]1CCc1ccc(C2=CCCCC2)cc1 | · | · | · | 25 | ·
Cc1cccc(Nc2c3c(nc4ccccc24)CCC3)c1 | 11 | · | 13 | -4 | -1
CN1CCN(C2=C(NS(=O)(=O)c3cccs3)C(=O)c3ccccc3C2=O)CC1 | 3 | 10 | 0 | -6 | 8
COc1ccc(NC(=O)N[C@H]2CC[C@@H](CCNC(=O)CCN3CCCCC3)O[C@H]2CO)cc1 | -6 | -2 | -23 | -2 | ·
O=C(Nc1ccc2c(c1)OCO2)N1[C@@H]2CNC[C@H]1C2c1ccc(/C=C/c2ccccc2)cc1 (some centres undefined) | · | 10 | 0 | 60* | ·
CCOc1ccc(NC(=O)CSc2ncc(-c3ccc(F)cc3)n2Cc2ccco2)cc1 | · | 39* | 5 | -15 | -1
Cc1onc(-c2c(Cl)cccc2Cl)c1C(=O)NC1C(=O)N2C1SC(C)(C)C2C(=O)O (centres undefined) | 5 | 1 | -5 | -14 | 0
COc1ccc(CN(C)C[C@H]2OCCCC[C@@H](C)Oc3ccc(NS(=O)(=O)c4ccc(Cl)cc4)cc3C(=O)N([C@@H](C)CO)C[C@@H]2C)cc1 | -4 | 1 | -12 | 51* | ·
COc1ccc(CC(=O)Nc2cccc(-c3nnc(-c4ccc(C)cc4)o3)c2)cc1OC | 2 | -41 | · | -3 | -10
CCn1cc(C(=O)NCCCN(C)C)c(=O)c2cc(F)c(N3CCN(C)CC3)cc21 | 42 | · | 2 | 3 | -1
